# Measles CPE – protection of cells from measles virus; Measles virus-infected cells, CPE protection, absorbance; hit rate 1.5% among 140,000; protection (pct of control), % at 4 µM; AID 841; in the data active means protection mostly above about 24%, no sharp cut-off; inactive means mostly below about 26%
# RAM inhibit – blocks the yeast RAM network; AID 868; S. cerevisiae dse1pr::URA3 reporter, 5-FOA growth OD615, 2 d; analog-sensitive cbk1-as2 kinase mutant strain; hit rate 1.8% among 190,000; inhibition, % at 50 µM;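 active means inhibition above a set limit, 3 SD over mean compound inhibition, cut at about 8.4% in these data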;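 further: inhibition rescues growth on 5-FOA so higher OD means more RAM inhibition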
# Yeast lifespan up – yeast lifespan extension | S. cerevisiae growth with nicotinamide, OD615; deaD strain in restrictive glucose medium | inhibition of the nicotinamide effect, % at 10 µM | hit rate 0.68% among 130,000;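 active means inhibition above a set limit, placed 3 SD over the median of all compounds, cut at about 26% in these data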
#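 assay system = DeaD-strain S. cerevisiae | measured by = absorbance at 615 nm | probe or stimulus = nicotinamide 1.5 mM | buffer or medium = CSMM-D glucose medium, restrictive | times = 48 h at 30 °C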
# Yeast growth inh – yeast BB579 growth reduction in restrictive medium | S. cerevisiae BB579 growth, OD615, 48 h | inhibition, % at 10 µM | hit rate 0.51% among 140,000;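 active means inhibition above a set limit, 3 SD over the mean compound inhibition, cut at about 44% in these data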
#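 Test system: S. cerevisiae DeaD strain BB579 yeast; Medium: restrictive CSMM-D medium; Compound: one dose, 10 µM compound with 0.25% DMSO; Incubation: 4 h cell preincubation, 48 h compound exposure, 30 °C humidified; Signal: OD at 615 nm; Benchmarks: amphotericin B at 10 µg/mL as positive control.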
# RAM 5-FOA – RAM network inhibitors in efflux-deficient yeast | shares compounds with RAM inhibit | 1,200 tested, under 10 active | max inhibition, % | AID 1305 | S. cerevisiae efflux-deficient reporter strain, 5-FOA growth OD615, 2 days; call rule not given here
# A number is an active result; . = inactive; / = no result shown. Most compounds without a hit are left out; they make up all but 3.6% or so of the library.
SMILES,Measles CPE,RAM inhibit,Yeast lifespan up,Yeast growth inh,RAM 5-FOA
O=C(c1ccccc1)N1CCC(c2nc(-c3ccc(S(=O)(=O)N4CCOCC4)cc3)no2)CC1,.,.,.,.,/
CC(=O)Nc1ccc(S(=O)(=O)Nc2nc3ccccc3nc2Nc2ccc3ccccc3c2)cc1,.,15.9,.,.,.
O=C(NC1CCCCCC1)C1Cc2ccccc2CN1C(=O)c1ccco1 (configuration not stated),/,.,/,/,/
Cc1ccccc1OCC(O)Cn1c2ccccc2c2ccccc21 (configuration not stated),.,12.6,.,.,.
CCc1ccc(NC(=O)Cn2c(SC)nc3ccccc32)cc1,.,21,.,.,.
CCOc1ccc(NS(=O)(=O)c2ccc(NC(=S)NC(=O)CC(C)C)cc2)cc1,.,12.1,.,.,.
Fc1ccc(C2=NN(c3ccccc3)C(c3ccco3)C2)cc1 (configuration not stated),/,.,/,/,/
O=C(OCc1nnc(-c2ccccc2)o1)c1ccc(CO)cc1,/,.,/,/,/
Cc1ccc(C(=O)Nc2cc(Cl)ccc2N2CCCCC2)s1,.,14.4,.,.,.
CCn1c(=O)c(C(=O)NCCc2ccccc2)c(O)c2ccccc21,.,12,.,.,.
O=C(O)CCCN1C(=O)/C(=C/c2cn(-c3ccccc3)nc2-c2cccs2)SC1=S,/,12,/,/,.
Cc1ccc(C(O)(COC(=O)C(C)C)COC(=O)C(C)C)c(O)c1,/,.,/,/,/
O=c1c2ccccc2sn1-c1ccc(S(=O)(=O)N2CCCC2)cc1,.,.,.,.,/
Cc1ccc(-n2c(SCC(=O)Nc3cccc(S(=O)(=O)NC4=NCCCCC4)c3)nc3ccccc3c2=O)cc1C,.,12,.,.,.
CC(C)OC(=O)CC(=O)CSc1nc(-c2ccc(F)cc2)cc(-c2ccccc2)c1C#N,.,14.5,.,.,.
COc1cccc(-c2nn(-c3ccccc3)cc2CN2CCCO2)c1,/,.,/,/,/
O=[N+]([O-])c1ccc(COc2cccc(CNc3ccc(Br)cc3)c2)cc1,.,14,.,.,.
CCOC(=O)c1ccc(NC(=O)COC(=O)c2cccc(Oc3ccccc3)c2)cc1,.,12,.,.,.
COCCNC(=O)c1c(N)n(-c2ccccc2)c2nc3ccccc3nc12,.,15,.,.,.
Cc1c(Br)cccc1NC(=O)c1sccc1-n1cccc1,.,.,.,.,/
C#CCOCCOCCOCCNc1nc(N2CCN(C(=O)[C@H](Cc3cc4ccccc4[nH]3)n3cc([C@@H](N)C(C)CC)nn3)CC2)nc(N2CCN(C(=O)[C@H](Cc3cc4ccccc4[nH]3)n3cc([C@@H](N)CC(C)C)nn3)CC2)n1 (some centres not stated),/,.,/,/,/
O=C(C(Sc1ccccc1)c1ccccc1)N1CCN(c2ccccc2F)CC1 (configuration not stated),/,14,.,.,.
O=S(=O)(N/N=C\c1ccc2c(c1)OCO2)c1ccc(Cl)cc1,.,.,.,.,/
Cc1ccc(-c2cc3nc(C)cc(C)n3n2)cc1,/,.,/,/,/
COc1ccc(NC(=O)Cc2coc3cc(C)ccc23)cn1,/,.,/,/,/
SMILES,Measles CPE,RAM inhibit,Yeast lifespan up,Yeast growth inh,RAM 5-FOA
COc1ccc(NC(=O)/C(=C/c2cccnc2)NC(=O)c2cccs2)cc1,.,.,.,.,/
CCOC(=O)c1c(C)[nH]c(N=Nc2ccccc2C)c1C,.,19.6,.,.,.
CCOc1ccccc1NC(=S)NC(=O)CCCOc1ccc(Cl)cc1Cl,.,12.2,.,.,.
CCN(CC(=O)Nc1ccc(Cl)c(S(=O)(=O)N(C)C)c1)CC(=O)NC(C)C,/,.,/,/,/
Cc1ccc(Nc2nc(N/N=C\c3ccc4c(c3)OCO4)nc(N3CCOCC3)n2)cc1,/,.,/,/,/
C=C(CC1([C@@H](NP(=O)(c2ccccc2)c2ccccc2)[C@H]2C[C@@H]2CCCC)CC1)c1ccccc1,.,21,.,.,.
CCOC(=O)c1ccc(N/C=C/C(=O)c2ccc(OC)c(OC)c2)cc1,.,.,.,.,/
CCOC(=O)c1ccc(NC(=S)NC(=O)COc2ccccc2)cc1,.,11,.,.,.
CCc1cc2c(=O)c(-c3ccc4c(c3)OCCO4)c(C)oc2cc1OS(C)(=O)=O,.,.,.,.,/
COc1ccc(C(=O)O)cc1S(=O)(=O)Nc1cccc(C(F)(F)F)c1,.,.,.,.,/
O=C(CN1CCN(c2ccc(O)cc2)CC1)Nc1cc([N+](=O)[O-])ccc1Cl,.,.,.,.,/
O=C(O)COc1ccc(/C=N/n2c(COc3ccccc3)nc3ccccc3c2=O)cc1,.,12.6,.,.,.
CCCN(CC1CC1)C(=O)CSc1ncnc2sc(C)c(C)c12,.,14,.,.,.
C=CCn1c(SCc2cc(C(C)=O)ccc2OCC)nc2ccccc2c1=O,.,16,.,.,.

# Screening data deposited in PubChem by several laboratories.
